In data set [1] the target is T1, 5-hydroxytryptamine receptor 4 (Homo sapiens, UniProt Q13639). In words: Displacement of [3H]GR113808 from human 5HT4 receptor expressed in HEK293 cells by liquid scintillation counting. The data set is classed as cell-based. Put shortly: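 Membranes from HEK293 line stably expressing human 5-HT4(b) at high level (5000 fmol/mg). Incubated with 0.3 nM [3H]GR113808 and 21 competitor concentrations in Tris-HCl pH 7.5, EDTA, EGTA, 2 mM MgCl2, ascorbate, 0.1% BSA, 100 µM GTP, room temperature 1 h. Filtered onto PEI-soaked filters, washed, scintillation counted. Ki derived from IC50 via Ki = IC50/(1+L/Kd).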
Background: Loss of bound radioactivity is the signal in a displacement assay; it reports binding, not function.

Data set [2] addresses T1, 5-hydroxytryptamine receptor 4. In words: Antagonistic activity at human 5HT4 receptor expressed in HEK293 cells assessed as inhibition of 5-HT stimulated ADCY activity after 20 mins. The data set is classed as functional, cell-based. In outline: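 Membranes from HEK293 cells stably expressing human 5-HT4(b) at low level (400 fmol/mg). Adenylyl cyclase activity was stimulated by 1 µM 5-HT with 21 antagonist concentrations, 0.1 mM [α-32P]ATP, 4 mM MgCl2, 1 mM IBMX, GTP and ATP-regenerating system, 32 °C, 20 min. [32P]cAMP was isolated on Dowex/alumina columns. IC50 was fitted by non-linear regression and Kb calculated using 5-HT EC50.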

Data set [3] is described as follows: Half life in bovine plasma by HPLC. The data set is classed as ADME, Bos taurus. The note with it: cattle. Put shortly:
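Ester incubated at 40 µM initial concentration in bovine plasma at 37 °C for up to 10 h. Aliquots were removed at intervals and H3PO4 added to release protein-bound drug. Parent ester and free-acid degradation product were quantified by HPLC, and half-life was calculated.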

Data set [4] in a line: Lipophilicity, log D of the compound in octanol buffer at pH 7.4. The data set is classed as physicochemical. Put shortly:
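Distribution between octanol and aqueous buffer at pH 7.4. Both phases were diluted and ligand concentration in each measured by HPLC. Not determined where micelles formed.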

For data set [5], the target named is T1, 5-hydroxytryptamine receptor 4. Description: Antagonistic activity at human 5HT4 receptor expressed in HEK293 cells. The data set is classed as functional, cell-based.

SMILES strings stand for the structures.

T1 sequence (Q13639 whole entry): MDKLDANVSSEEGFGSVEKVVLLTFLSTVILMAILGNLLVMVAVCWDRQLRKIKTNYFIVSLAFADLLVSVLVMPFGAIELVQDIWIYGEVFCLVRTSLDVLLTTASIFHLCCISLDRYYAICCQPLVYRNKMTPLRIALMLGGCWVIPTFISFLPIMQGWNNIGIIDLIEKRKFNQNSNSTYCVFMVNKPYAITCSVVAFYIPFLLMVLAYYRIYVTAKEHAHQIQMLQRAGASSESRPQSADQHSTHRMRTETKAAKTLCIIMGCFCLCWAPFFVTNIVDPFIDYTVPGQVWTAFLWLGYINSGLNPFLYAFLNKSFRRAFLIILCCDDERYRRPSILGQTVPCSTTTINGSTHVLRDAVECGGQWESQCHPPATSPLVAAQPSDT

As usually defined, the Ki is a dissociation constant, usually derived from enzyme kinetics or from competition with a known ligand. Read a low Ki as a stronger hold on the target. Usually pKb stands for the Kb on a negative log10 scale, so that one unit is a factor of ten. As a reminder, the half-life is the time needed for the level to fall by half in the phase considered. A high value points to slow decline. On to `O=C(CCCN1CCC(CNC(=O)c2c3n(c4ccccc24)CCCO3)CC1)OCc1ccccc1`, for which the Ki in data set [1] is 0.0427 nM. The pKb in data set [2] was found to be 9.85. This compound also gave a half-life in data set [3] of 20 min.

What is called logD is the decadic logarithm of the distribution of all forms, ionised or not, between an organic phase and buffer at a given pH. Higher therefore signals a more lipophilic compound. Take `O=C(O)CCCCN1CCC(CNC(=O)c2c3n(c4ccccc24)CCCO3)CC1`: in data set [1], the Ki is 2.04 nM. Moreover, in data set [2], the pKb was determined as 8.1. Further, the logD in data set [4] was -1.3.

`CCCCN1CCC(CNC(=O)c2c3n(c4ccccc24)CCCO3)CC1` [PIBOSEROD] had a Ki in data set [1] of 0.0525 nM. Also, the pKb in data set [2] is 9.26. This compound also came in with a logD in data set [4] of 2.2.

On to `O=C(CCCCN1CCC(CNC(=O)c2c3n(c4ccccc24)CCCO3)CC1)OCc1ccccc1`, for which, in data set [1], the Ki is 0.00145 nM. Besides, the pKb in data set [2] came to 10.2.

`O=C(CCCCCN1CCC(CNC(=O)c2c3n(c4ccccc24)CCCO3)CC1)OCc1ccccc1` had a Ki in data set [1] of 0.141 nM. For the same compound, in data set [2], the pKb came out at 10.2.

`O=C(O)c1ccc(CN2CCC(CNC(=O)c3c4n(c5ccccc35)CCCO4)CC2)cc1` showed a Ki in data set [1] of 5.01 nM. In addition, in data set [2], the pKb is 7.25.

Compound `O=C(O)CCCN1CCC(CNC(=O)c2c3n(c4ccccc24)CCCO3)CC1` showed a Ki in data set [1] of 2 nM. For the same compound, the pKb in data set [2] was 7.96. The logD in data set [4] was -1.2.

In turn, `CC(C)(C)C(=O)OCOC(=O)c1ccc(CN2CCC(CNC(=O)c3c4n(c5ccccc35)CCCO4)CC2)cc1` showed a Ki in data set [1] of 0.339 nM. The pKb in data set [2] is 9.07. In data set [4], this compound yielded a logD of 2.3.

For the compound `CCOP(=O)(CCN1CCC(CNC(=O)c2c3n(c4ccccc24)CCCO3)CC1)OCC`, the Ki in data set [1] is 1.26 nM. In addition, the pKb in data set [2] worked out at 8.64.

With `CC(C)(C)OC(=O)CN1CCC(CNC(=O)c2c3n(c4ccccc24)CCCO3)CC1`, in data set [1], the Ki was 0.759 nM. In data set [2], the negative-log Kb (pKb) was 9.01.

`CC(C)(C)OC(=O)CCCCCN1CCC(CNC(=O)c2c3n(c4ccccc24)CCCO3)CC1` showed a Ki in data set [1] of 0.0537 nM. Moreover, the pKb in data set [2] was 9.89.

As for `CCOC(=O)CCCN1CCC(CNC(=O)c2c[nH]c3ccccc23)CC1`, the Ki in data set [5] is 107 nM. Besides, the pKb in data set [2] stood at 5.84.

For the compound `CCOC(=O)CCCN1CCC(CNC(=O)c2c3n(c4ccccc24)CCCO3)CC1`, in data set [1], the inhibition constant Ki was 0.102 nM. Moreover, the pKb in data set [2] was determined as 9.43. For the same compound, the half-life in data set [3] was found to be 30 min.

With `O=C(O)CCCN1CCC(COC(=O)c2c[nH]c3ccccc23)CC1`, in data set [5], the Ki is 0.813 nM. In addition, the pKb in data set [2] is 8.16.

Compound `O=C(O)CCCCCCCCCCCN1CCC(CNC(=O)c2c3n(c4ccccc24)CCCO3)CC1` had a Ki in data set [1] of 2.45 nM. In data set [2], the pKb came out at 8.97.

With `O=C(O)CN1CCC(CNC(=O)c2c3n(c4ccccc24)CCCO3)CC1`, the affinity in data set [1], expressed as Ki, was 2.82 nM. The pKb in data set [2] was 7.91. This compound also yielded a logD in data set [4] of -1.1.

Regarding `CC(C)(C)C(=O)OCOC(=O)CCCCCN1CCC(CNC(=O)c2c3n(c4ccccc24)CCCO3)CC1`, the Ki in data set [1] is 0.0646 nM. Further, in data set [2], the negative-log Kb (pKb) is 9.83.

Regarding `COC(=O)CCCCCCCCCN1CCC(CNC(=O)c2c3n(c4ccccc24)CCCO3)CC1`, the inhibitory constant (Ki) in data set [1] is 0.195 nM. The pKb in data set [2] came to 9.33.

With `COC(=O)CCCCCCCCCCCN1CCC(CNC(=O)c2c3n(c4ccccc24)CCCO3)CC1`, the Ki in data set [1] is 0.339 nM. The pKb in data set [2] was 9.89.

`O=C(O)CCCN1CCC(CNC(=O)c2c[nH]c3ccccc23)CC1` gave a Ki in data set [5] of 3630 nM. Moreover, in data set [2], the negative-log Kb (pKb) came out at 4.62.

In data set [1], `CC(C)(C)OC(=O)CCCN1CCC(CNC(=O)c2c3n(c4ccccc24)CCCO3)CC1` gave a Ki of 0.234 nM. In addition, in data set [2], the pKb stood at 9.47.

Consider `O=C(O)CCN1CCC(CNC(=O)c2c3n(c4ccccc24)CCCO3)CC1`, for which the Ki in data set [1] is 1.12 nM. For the same compound, the pKb in data set [2] came to 8.08. Besides, the logD in data set [4] was -1.3.

In the case of `Cn1cc(C(=O)OCC2CCN(CCNS(C)(=O)=O)CC2)c2ccccc21`, the Ki in data set [5] was 0.0741 nM. Further, in data set [2], the pKb was 9.24.

Source of the values: ChEMBL document CHEMBL1629440, “Synthesis and pharmacological properties of novel hydrophilic 5-HT4 receptor antagonists” (Bioorg Med Chem, 2010).
